This is a sample that favours compounds with a hit; in the whole collection about 4.2% have one here.
UPR XBP1 act – activators of adaptive arm of unfolded protein response (XBP1); CHO-XBP1 luciferase reporter, IRE1-XBP1 UPR activation, luminescence; percent of tunicamycin response, DMSO as zero; activation, % at 20 µM; hit rate 0.33% among 330,000; AID 463104;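 active = versus positive control, 20 µM dose yields 30% or more activation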;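 note: 100% = tunicamycin at 10 µg/mL and 0% = DMSO only wells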
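Material: CHO-XBP1 cells stably carrying IRE1-XBP1-driven luciferase reporter / Amount: 1000 cells per well / Compound: 20 µM, 1% DMSO / Times: 6 h treatment, 37 °C / Detection: luciferase luminescence / Measure: % activation of reporter signal versus tunicamycin and DMSO controls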
UPR CHOP act – apoptotic UPR (CHOP) activation. AID 449763. hit rate 0.34% among 330,000. CHO-CHOP luciferase reporter, luminescence; percent of tunicamycin response over DMSO baseline. activation, % at 10 µM;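 active = at 10 µM dose, activation of 40% or more, normalized to positive control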;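 note: 100% = tunicamycin at 10 µg/mL and 0% = DMSO alone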
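Assay system: CHO cells with stable CHOP pathway luciferase reporter; Buffer or medium: F12 plus 10% serum; Times: 16-18 h cell attachment, then 6 h compound exposure, 37 °C; Signal: luciferase luminescence; Read-out basis: percent activation relative to tunicamycin control; Control set: tunicamycin high control, DMSO low control.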
ANO1 activ – activates or potentiates the mouse TMEM16A chloride channel; Q8BHY3; HEK293 TMEM16A/YFP-H148Q/I152L, iodide quench fluorescence; hits give low values; B-score at 10 µM; hit rate 0.3% among 340,000;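 active = fluorescence-ratio B-score plate-corrected deviation score at least 3 library SD below zero, with starting fluorescence score within 5 deviations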;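 note: channel opened by trigger with iodide after compound preincubation; score built on the fluorescence ratio of max minus min over baseline; more negative score means more quench and so TMEM16A activation or potentiation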
Lipid droplet – modulators of hepatic lipid droplet formation; AML12 mouse hepatocytes, oleate lipid droplets, BODIPY imaging; inhibition, % at 6.5 µM; hit rate 0.4% among 240,000; AID 1656;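 active = lipid droplet intensity inhibited by at least 50%, with more than 500 cells counted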
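Material – AML12 mouse liver cells · Also added – oleate loading, 100 µM · Compound dosing – 6.5 µM single-point dosing · Times – overnight treatment with compound plus oleate · Measured by – fluorescence imaging, 20x objective, two fields per well · Read-out – percent inhibition of filter-corrected integrated lipid droplet intensity per well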
TMEM16A inh – inhibitors of mouse TMEM16A calcium-activated chloride channel; Q8BHY3; HEK293 TMEM16A/YFP iodide influx fluorescence, ionomycin; normalized B-score (activity score, 25-100; higher = stronger inhibition) at 10 µM; hit rate 1.2% among 310,000; AID 588511;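 active = ratio plate-corrected score three or more library SD toward inhibition, starting fluorescence score within five deviations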;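 note: score derived from kinetic fluorescence span divided by baseline fluorescence per well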
CHOP inh – blocks CHOP induction under ER stress | hit rate 3.8% among 220,000 | AID 2732 | inhibition, % at 10 µM | CHO-K1 CHOP-promoter luciferase, tunicamycin-induced, 15-18 h;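 active = compounds that reduced the stress-induced luciferase reporter signal by more than about 70% of percent inhibition, limit read from the data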;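 note: 0% = tunicamycin plus vehicle and 100% = wells without tunicamycin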
TMEM16A reconf – TMEM16A (mouse) chloride channel inhibition, re-confirmation; shares compounds with TMEM16A inh; HEK293 TMEM16A/YFP-H148Q, iodide quench fluorescence; ionomycin added to raise cell calcium; inhibition, % at 10 µM; hit rate 39% among 2,300; AID 652189;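 active = mean duplicate percent inhibition, scaled so buffer wells are 0 and the reference blocker 100, over three buffer SD above buffer mean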
TMEM16A Ca cntr – counter-screen for TMEM16A inhibitors: effect on calcium mobilization. hit rate 2% among 2,300. AID 652231. calcium response (% of ionomycin), % at 10 µM. shares compounds with TMEM16A inh. TMEM16A/YFP HEK293, Fluo4 calcium mobilization;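 active = duplicate-averaged calcium signal over 20% of the ionomycin maximum, relative to buffer baseline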;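 note: each well's signal is peak minus trough fluorescence divided by its pre-addition baseline; 0% = buffer wells and 100% = ionomycin wells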
YFP-HEK293 quench – counter-screen for TMEM16A inhibitors: effect in parental YFP-HEK293 cells. shares compounds with TMEM16A inh. iodide YFP quench, ionomycin. YFP ratio F(max-min)/F0 at 10 µM. 2,300 tested, under 10 active. AID 652233;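 active = yellow fluorescent protein signal ratio exceeding the buffer control mean by over 5 SD of those controls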;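 note: ratio is mean of duplicate wells from kinetic YFP trace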
ClC-1 rat inh – selectivity of TMEM16A inhibitors: inhibition of rat ClC-1 chloride channel. ratio percent, % at 10 µM. shares compounds with TMEM16A inh. AID 652236. CHO ClC-1-YFP, iodide influx fluorescence quench; iodide control reads 0, buffer control 100. 2,300 tested, under 10 active;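 active = duplicate-mean ratio percent above the mean of iodide-only control wells, which defines zero, plus 5 of their SD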;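 note: higher percent means stronger block of ClC-1 iodide influx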
* marks the source's active call; other numbers are inactive results; i = inactive; · = not tested or not shown.

SMILES	UPR XBP1 act	UPR CHOP act	ANO1 activ	Lipid droplet	TMEM16A inh	CHOP inh	TMEM16A reconf	TMEM16A Ca cntr	YFP-HEK293 quench	ClC-1 rat inh
NC(CCCCCP(=O)(O)O)C(=O)O (stereo unspecified)	·	·	·	·	·	-19	·	·	·	·
CCOc1ccc(-n2c(O)c(/C=C3\C=Nc4ccccc43)c(=O)[nH]c2=O)cc1	-4	2	i	1	i	·	22%*	40%*	-0.82	4
Cc1cc(OCC(=O)N[C@@H](Cc2ccccc2)C(=O)O)c2c3c(c(=O)oc2c1)CCC3	0	0	i	-8	i	·	·	·	·	·
C=C1C(=O)OC2CC(C)C3C=CC(=O)C3(C)C(O)C12 (stereo unspecified)	·	·	i	·	·	·	·	·	·	·
CCOC(=O)c1c(-c2ccc(OC)cc2)oc2ccc(OC(=O)N(C)C)cc12	0	-2	i	-30	100*	9	i	i	-1.2	-12
NNC(N)=O	-7	-1	i	·	i	-13	·	·	·	·
O=C(Cc1ccccc1)N1CCN(Cc2ccccc2Cl)CC1	2	2	i	·	25*	·	i	i	-0.98	-10
COc1ccc(OC)c(-n2c(O)c(/C=C3\C=Nc4ccccc43)c(=O)[nH]c2=O)c1	-5	-1	i	-1	i	·	·	·	·	·
Cc1cccc(N2C(=O)NC(=O)/C(=C\C=C\c3ccco3)C2=O)c1	3	10	i	-5	i	18	·	·	·	·
CCCNC(=O)c1c(N)n(Cc2ccco2)c2nc3ccccc3nc12	0	1	·	24	i	83*	i	i	-1	-6
CCCCn1c(O)c(C(C)=NCCN2CCCCC2)c(=O)[nH]c1=O	-1	0	i	·	i	28	i	i	-0.96	1
CCCCCCC(C)(C)c1ccc([C@@H]2C[C@H](O)CC[C@H]2CCCO)c(O)c1	9	-1	i	·	100*	-25	i	i	-1.1	-6
Cc1cc(OC(=O)c2ccco2)c2c3c(c(=O)oc2c1)CCCC3	-2	3	i	5	100*	76*	i	i	-1	-10
O=C(O)c1ccc(-[n+]2c(-c3ccccc3)cc(-c3ccccc3)cc2-c2ccccc2)cc1	-2	-1	i	·	i	·	·	·	·	·
O=C(Nc1ccc(OC(=O)N2CCCCC2)cc1)N1CCOCC1	-6	-4	i	9	i	47	·	·	·	·
